Compounds with a hit are over-represented: about 3.2% of the library has one in this group of screens.
CHO parental Ca = ATP-evoked calcium signal inhibitors, parental CHO, primary screen, counter-screen for OX1R antagonist project, cell-based, fluorescence, Fluo-8 calcium dye | parental CHO-K1, ATP-induced calcium, Fluo-8 fluorescence | inhibition, % at 5.6 µM | 0.63% of 330,000 active;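 active = inhibition above that plate's mean sample inhibition plus 3 SD, cut at about 26% in these data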;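 also: 0% = ATP-challenged DMSO wells and 100% = DMSO wells without ATP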
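test system = CHO parental line | reagent = ATP stimulus | measured by = intracellular calcium via Fluo-8 no-wash fluorescent dye | control set = ATP and no-ATP DMSO wells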
TRPN1 ag = zebrafish TRPN1 channel agonists, primary screen, cell-based, HEK293, calcium fluorescence; transient receptor potential cation channel N1 (TRPN1/NompC), Danio rerio; HEK293 zebrafish TRPN1-YFP, Fluo-8 calcium fluorescence; 100% = response to 87 µM carbachol; activation, % at 3 µM; 0.18% of 220,000 active; AID 1424, 2008;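 active = activation above its plate's cutoff, the mean activation of test wells on that plate plus 3 SD, cut at about 19% in these data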;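 also: 0% = DMSO alone and 100% = 87 µM carbachol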
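Material: zebrafish TRPN1-YFP in HEK293 cells; Doses: single test compound dose, 3 µM nominal, 0.3% DMSO; Timing: dye loading 1 h at 37 °C, then 30 min room temperature; Technique: intracellular calcium fluorescence with Fluo-8; Benchmarks: high carbachol 87 µM, low DMSO alone.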
GPR7 antag = GPR7 receptor antagonists, primary screen, cell-based, fluorescence, single concentration. Neuropeptides B/W receptor type 1 (Homo sapiens), P48145. GPR7-expressing cells, fluorescence antagonist assay. inhibition, % at 4.4 µM. 1.1% of 290,000 active. AID 1861, 2009; in the data active = inhibition above about 16%, passing the limit was not always enough;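 also: cells stimulated with the agonist NPW; 0% = agonist with vehicle and 100% = vehicle without agonist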
TRPML3 ag = human TRPML3 channel agonists, primary screen, cell-based, HEK293 TRPML3-YFP, Fluo-8 calcium fluorescence, 3 µM | Mucolipin-3 (Homo sapiens), Q8TDD5 | 0.29% of 220,000 active | activation, % at 3 µM | 100% = the carbachol control signal;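 active = activation above its plate's cutoff, the mean activation of the plate's test wells plus 3 SD, cut at about 12% in these data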;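 also: 0% = DMSO only wells and 100% = carbachol wells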
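Test system: TRPML3-YFP stable HEK293 cells. Doses: single point at 3 µM. Incubation: dye loading 1 h 37 °C then 30 min ambient, 125 s read. Signal: Fluo-8 calcium dye fluorescence, ex 470-495, em 515-575 nm. Measure: percent activation from peak-to-basal fluorescence ratio, scaled between DMSO and carbachol.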
OX1R antag-1 = OX1R (HCRTR1) antagonists, primary screen, fluorescence, CHO/OX1R cells, Fluo-8 calcium, orexin A; AID 434989, 2010; 0.43% of 330,000 active; inhibition, % at 5 µM; Fluo-8 calcium fluorescence;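 active = inhibition above its plate's threshold, mean inhibition of all tested compounds on the plate plus 3 SD, cut at about 37% in these data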;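 also: 0% = orexin A challenge wells and 100% = SB-334867-A antagonist wells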
Target sequence (O43613 whole entry, looked up): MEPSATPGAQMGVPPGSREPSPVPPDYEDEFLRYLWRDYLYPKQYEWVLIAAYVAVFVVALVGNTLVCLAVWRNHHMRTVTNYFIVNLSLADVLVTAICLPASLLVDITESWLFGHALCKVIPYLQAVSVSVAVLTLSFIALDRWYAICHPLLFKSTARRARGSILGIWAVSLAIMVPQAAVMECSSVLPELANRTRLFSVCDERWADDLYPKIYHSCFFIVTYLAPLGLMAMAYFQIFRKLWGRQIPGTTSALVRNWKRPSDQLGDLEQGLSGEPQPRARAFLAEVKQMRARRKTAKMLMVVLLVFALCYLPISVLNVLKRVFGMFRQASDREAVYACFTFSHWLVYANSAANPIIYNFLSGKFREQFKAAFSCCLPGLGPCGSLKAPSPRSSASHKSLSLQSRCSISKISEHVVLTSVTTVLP
OX1R antag-2 = antagonists of human orexin 1 receptor (OX1R); 1.8% of 330,000 active; Orexin/Hypocretin receptor type 1 (Homo sapiens), O43613; inhibition, % at 6.6 µM; OX1R-expressing cells, FRET antagonist read-out; in the data active = inhibition mostly above about 38%, no sharp cut-off; inactive = mostly below about 40%;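 also: 0% = agonist challenge alone and 100% = reference antagonist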
Active calls of the source: *.

CCOC(=O)CCS(=O)(=O)c1nc(-c2ccccc2)cc(C(F)(F)F)n1 was read as CHO parental Ca -7, TRPN1 ag 0, GPR7 antag 26*, TRPML3 ag 1, OX1R antag-1 -10 and OX1R antag-2 39.
Screening Cc1cc(-c2ccc(C)c(S(=O)(=O)N3CCN(c4ccc([N+](=O)[O-])cc4)CC3)c2)on1 returned CHO parental Ca -6, GPR7 antag 10, OX1R antag-1 -19 and OX1R antag-2 9.
Screening CC(C)(C)c1ccc(OCC(=O)Nc2ccncc2)c(Br)c1 returned CHO parental Ca 47*, GPR7 antag 5, OX1R antag-1 -19 and OX1R antag-2 35.
`CC(=O)c1ccc(NC(=O)c2ccc3nc(C)sc3c2)cc1` gave CHO parental Ca -12, GPR7 antag -19, OX1R antag-1 1 and OX1R antag-2 61*.
Screening COc1cc2c(cc1OC)CN(C(=O)c1ccc([N+](=O)[O-])o1)CC2 returned CHO parental Ca -19, TRPN1 ag 0, GPR7 antag -2, TRPML3 ag 1, OX1R antag-1 -23 and OX1R antag-2 46*.
`O=C(COc1ccccc1/C=C\c1nc(O)c([N+](=O)[O-])c(=O)[nH]1)Nc1ccccc1` gave TRPN1 ag 321*, GPR7 antag -5 and TRPML3 ag 138*.
Screening CCOc1ccccc1C(=O)Nc1ccc(NC(=O)c2ccccc2)cc1 returned CHO parental Ca -11, GPR7 antag -8, OX1R antag-1 -1 and OX1R antag-2 16.
`Cc1nn(-c2ccccc2)c(Cl)c1/C=N/NC(=O)c1ccc(CNc2ccccc2)o1` gave CHO parental Ca 4, TRPN1 ag -2, GPR7 antag -26, TRPML3 ag 0, OX1R antag-1 0 and OX1R antag-2 36.
Screening COCCNC(=S)Nc1ccccc1Cc1ccccc1 returned CHO parental Ca -11, TRPN1 ag 0, GPR7 antag -3, TRPML3 ag 0, OX1R antag-1 -16 and OX1R antag-2 16.
Screening COc1cc(/C=C2\SC(=O)NC2=O)ccc1Oc1ccc([N+](=O)[O-])cn1 returned CHO parental Ca -5, TRPN1 ag 2, GPR7 antag 3, TRPML3 ag 0, OX1R antag-1 -9 and OX1R antag-2 53*.
For Nc1cc(C(=O)O)c(N)c2c1C(=O)c1ccccc1C2=O the results were CHO parental Ca -3, TRPN1 ag 0, GPR7 antag -8, TRPML3 ag 1, OX1R antag-1 5 and OX1R antag-2 115*.
Cc1ccc(C(=O)N2CCN(C)CC2)cc1S(=O)(=O)N1CCCCCC1 was read as CHO parental Ca -3, GPR7 antag 7, OX1R antag-1 -18 and OX1R antag-2 32.
CC1(C)NC(=O)N(CC(=O)OCC(=O)NC(=O)c2ccccc2)C1=O was read as CHO parental Ca 16, OX1R antag-1 2 and OX1R antag-2 20.
Screening CCc1cccc(C)c1NC(=O)C1CCN(c2nn3c(=O)cc(C)nc3s2)CC1 returned CHO parental Ca -6, GPR7 antag 8, OX1R antag-1 -23 and OX1R antag-2 14.
`c1ccc2c(c1)[nH]c1nc3nncn3nc12` gave CHO parental Ca -13, TRPN1 ag 1, GPR7 antag -13, TRPML3 ag 0, OX1R antag-1 -15 and OX1R antag-2 53*.
`O=C(Cc1ccc(Cl)cc1)NC1CCCN(Cc2ccccc2F)C1` (stereo unspecified) gave CHO parental Ca -13, GPR7 antag -2, OX1R antag-1 -39 and OX1R antag-2 -1.

Screening results (PubChem)
